# FID counter = counter-screen for HCV NS3 helicase inhibitors: DNA intercalator displacement; DNA fluorescent intercalator displacement, fluorescence; inhibition, % at 7.9 µM; 290,000 compounds, 0.17% hits; in the data active = inhibition above about 37%;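 also: 0% = vehicle and 100% = reference compound; higher means more ethidium bromide displaced from hairpin DNA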
# Mot1-301 SUMO = inhibitors of SUMOylation pathway: yeast Mot1-301 growth rescue; S. cerevisiae Mot1-301 growth rescue, ATP luminescence, 38.5C; percent above DMSO median, 100 means doubled; growth rescue, % at 18.8 µM; AID 2716; 320,000 compounds, 1% hits;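 active = every valid replicate shows activation above 250% relative to neutral control wells; inactive = the rest, any valid replicate at or below 250%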;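 also: OY570 slx delta 5 strain wells were the positive control but not used for scaling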
# VIM-2 inhibitor = blocks Pseudomonas aeruginosa VIM-2 metallo-beta-lactamase. purified VIM-2, nitrocefin hydrolysis, epi-absorbance fluorescence. AID 1527. 290,000 compounds, 0.89% hits. inhibition, % at 5.6 µM;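 active = inhibition above the mean of all tested compounds plus 3 SD, cutoff set per screening run, cut at about 7.5% in these data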;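 also: red hydrolysis product quenches plate fluorescence so inhibitors raise well fluorescence; 0% = enzyme with DMSO and 100% = DMSO without enzyme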
# IMP-1 inh = inhibitors of Pseudomonas aeruginosa IMP-1 metallo-beta-lactamase. purified IMP-1, nitrocefin hydrolysis, epi-absorbance fluorescence. inhibition, % at 5.6 µM. 290,000 compounds, 0.45% hits. AID 1556;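 active = inhibition above the mean plus 3 SD of all compounds in the same screening run, cut at about 4.5% in these data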;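 also: 0% = IMP-1 with DMSO and 100% = DMSO wells lacking enzyme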
#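 System: Purified IMP-1 | Read-out basis: Percent enzyme inhibition | Controls: IMP-1 with DMSO as 0%, enzyme-free DMSO as 100% | Replicates: One well per compound | Doses: 5.6 µM nominal single concentration | Detection: Epi-absorbance fluorescence, 480 nm excitation, 530 nm emission | Incubation: 25 °C, 15 min preincubation, 25 min reaction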
# SUMO HTRF inh = SUMOylation inhibition; HTRF SUMOylation assay, SAE1/SAE2 + UBC9, in vitro; inhibition, % at 35 µM; AID 2006; 290,000 compounds, 0.36% hits; in the data active = inhibition above about 50%, passing the limit was not always enough
# Target sequence (P63279 whole entry, looked up): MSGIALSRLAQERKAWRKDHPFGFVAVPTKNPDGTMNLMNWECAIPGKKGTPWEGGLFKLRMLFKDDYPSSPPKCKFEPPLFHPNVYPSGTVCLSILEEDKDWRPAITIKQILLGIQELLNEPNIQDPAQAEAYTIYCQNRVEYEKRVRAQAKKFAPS
# NALP1 inh = NALP1 inhibition; S. cerevisiae NALP1/ASC/caspase-1 growth, X-gal OD620, 72 h; inhibition, % at 10 µM; 280,000 compounds, 0.61% hits; AID 2071; in the data active = inhibition mostly above about 24%, no sharp cut-off; inactive = mostly below about 32%
# Numbers without * were called inactive; . = not tested or not shown. Shown are actives, neighbours in structure and some others; about 2.9% of the full set was active somewhere.
SMILES,FID counter,Mot1-301 SUMO,VIM-2 inhibitor,IMP-1 inh,SUMO HTRF inh,NALP1 inh
N#Cc1cn(Cc2ccccc2)c2ccccc12,-7,0,-4,-1,18,27*
C=CCNC(=O)CN(c1cc(Cl)ccc1OC)S(=O)(=O)c1ccc(C)c([N+](=O)[O-])c1,-13,-12,-5,-3,22,3
Cc1cc(=O)n(C2CCS(=O)(=O)C2)[nH]1 (centres undefined),-2,3,-2,-2,90*,-10
Cc1cc(C)cc(OCC(=O)OCC(=O)Nc2c(C)n(C)n(-c3ccccc3)c2=O)c1,-10,0,-1,-3,-4,12
COc1ccccc1N1CCN(S(=O)(=O)c2cc3[nH]c(=O)c(=O)[nH]c3cc2C)CC1,-44,-8,-1,4.5*,14,6
O=C(c1cccnc1)N1CCN(S(=O)(=O)c2cccc(Cl)c2)CC1,-13,-20,-2,-4,8,-3
Cc1cc(C)c2cc(CN(CCN(C)C)C(=O)Nc3ccccc3Cl)c(=O)[nH]c2c1,13,-13,-3,-1,14,28*
COc1ccc(CC2S/C(=N/N=C/c3ccc(O)cc3)NC2=O)cc1 (centres undefined),-4,0,-1,-1,31,3
CC(=O)C1=C(O)C(=O)N(CC#N)C1c1cccs1 (centres undefined),5,-19,-2,6.2*,-6,16
Cc1cc(C)c([N+](=O)[O-])cc1-c1ccc(/C=N/c2c(-c3ccco3)nc3ccccn23)o1,-2,-1,4,9.2*,7,-1
CCN(CC1CCCO1)C(=O)c1cc(COc2ccccc2SC)on1 (centres undefined),-15,3,-1,-2,13,15
Oc1ccc(C23CC4CC(CC(C4)C2)C3)cc1O,-10,648*,-2,-5,-9,12
CCOC(=O)C1CCCN(C(=O)c2cc3c(C)nc4ccccc4c3o2)C1 (centres undefined),-31,4,7.9*,-5,-5,-7
CCC1CCCCN1C(=O)C1CC(c2cc(Cl)c(OC)cc2OC)=NO1 (centres undefined),-19,-7,0,-3,13,1
Cc1ccc(C(C)NC(=O)c2ccncc2)c(C)c1 (centres undefined),-2,10,-1,-2,5,.
CCn1cc(S(=O)(=O)c2ccc(C)cc2)c(=O)c2cc(F)c(N3CCN(C)CC3)cc21,9,-10,7.9*,0,26,17
CCn1c(SCC(=O)Nc2cc(C)on2)nnc1-c1ccco1,-1,-7,-2,-5,12,39*
O=C(/C=C/c1ccco1)NC(=S)Nc1cccc(C(=O)O)c1,-13,-22,-4,8.9*,34,7
CCCNC(=O)c1cn(CC)c2cc(N3CCN(C)CC3)c(F)cc2c1=O,16,1,3,-5,11,6
O=C(O)c1cccc(N2C(=O)c3cccc(Oc4ccc(Cl)cc4)c3C2=O)c1,-30,9,5,20*,12,18
COc1ccc2c(c1)c(=O)oc1cc3occ(C(C)(C)C)c3cc12,1,278,1,22*,-2,13
O=C(Nc1ccccn1)NC1CCCCC1,-5,-7,1,4.7*,-3,4
Cc1cc(Oc2ccc(C(C)(C)C)cc2)nc(N2CCOCC2)n1,-6,-7,-4,-4,-16,-2
COc1ccc(C(=O)Nc2nc3ccccc3[nH]2)cc1OC,-11,1,-3,-1,7,2
CCCCN(C)CCNC(=O)c1cc2c(-c3cccc(OC)c3)nn(C)c2s1,17,-3,10*,-3,28,4
COC(=O)COc1ccc(-c2nn(C)c(=O)c3ccccc23)cc1,-10,.,4,-1,7,5
COCC(=O)N1CCCC(CNS(=O)(=O)c2ccc(OC)cc2)C1 (centres undefined),-3,670*,-1,-3,20,-11
CCN(CC(=O)Nc1c(F)cccc1F)C(=O)c1ccc(NC(=O)CC2SC(N3CCCC3)=NC2=O)cc1 (centres undefined),.,-1,.,.,.,.

# High-throughput results: PubChem BioAssay, several laboratories
